These results are taken from ChEMBL document CHEMBL4602700, “Discovery of WD Repeat-Containing Protein 5 (WDR5)-MYC Inhibitors Using Fragment-Based Methods and Structure-Based Design” (J Med Chem, 2020).

Experiment [1] concerns the target T1, WD repeat-containing protein 5 (Homo sapiens, UniProt P61964). The experiment can be described thus: Binding affinity to recombinant human His/FLAG-tagged WDR5 (22 to 334 residues) expressed in Escherichia coli expression system using FITC-AHx-SEEEIDVVSV as substrate by fluorescence polarization assay.
In experiment [2] the target is T1, WD repeat-containing protein 5. The experiment in a line: Inhibition of N-terminal FLAG-tagged human full-length WDR5 expressed in HEK293T cells harboring human C-terminal HA-tagged c-MYC assessed as reduction in WDR5-MYC interaction at 50 uM by immunoprecipitation analysis. To be noted: HEK-293T.
Experiment [3] has the same target. The experiment can be described thus: Inhibition of WDR5 in human HEK293T cells assessed as reduction in WDR5-MYC interaction at 5 uM incubated for 24 hrs by immunoprecipitation analysis. The class given is cell-based. Particulars: HEK-293T. The essentials:
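Intact HEK293 cells (WDR5-FLAG/c-MYC-HA) at ~70% confluence, PBS-washed, treated 24 h with 5 μM compound in OptiMEM; lysates α-FLAG immunoprecipitated overnight at 4 °C, MYC co-precipitation immunoblotted, input blotted for MYC levels; normalized to vehicle; minimum two biological repeats.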

Experiment [4] addresses MLL1-ASH2L/RbBP5/WDR5/DPY30 (Homo sapiens) (UniProt P61964+Q03164+Q9UBL3+Q15291+Q9C005). The experiment can be described thus: Inhibition of MLL1/WDR5/RBBP5/ASH2L/DPY30 complex (unknown origin) assessed as reduction in histone methyltransferase activity. The class given is protein assay.
For experiment [5], the target named is T1, WD repeat-containing protein 5. The experiment in a line: Inhibition of N-terminal FLAG-tagged human full-length WDR5 expressed in HEK293T cells harboring human C-terminal HA-tagged c-MYC assessed as reduction in MYC recruitment […] binding site at 20 uM incubated for 10 hrs by chromatin immunoprecipitation analysis. To be noted: HEK-293T. The class given is cell-based. The essentials:
(§1)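 HEK293 cells expressing HA-MYC and GFP grown to ~70% confluence, PBS-washed, treated 10 h in OptiMEM. Crosslinked 1% formaldehyde 10 min at room temperature, quenched with 125 mM glycine. Sonicated chromatin, α-HA ChIP; qPCR percent input against a 30-fold dilution of decrosslinked chromatin. One-tailed t-test; minimum three independent biological repeats.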

The target is the same in experiment [6]. The experiment can be described thus: Inhibition of N-terminal FLAG-tagged human full-length WDR5 expressed in HEK293T cells harboring human C-terminal HA-tagged c-MYC assessed as reduction in MYC recruitment C7orf40 binding site at 20 uM incubated for 10 hrs by chromatin immunoprecipitation analysis. The class given is cell-based. Particulars: HEK-293T. The essentials: as §1

For experiment [7] the target is unchanged. The experiment in a line: Inhibition of N-terminal FLAG-tagged human full-length WDR5 expressed in HEK293T cells harboring human C-terminal HA-tagged c-MYC assessed as reduction in MYC recruitment RPL5 binding site at 20 uM incubated for 10 hrs by chromatin immunoprecipitation analysis. It counts as cell-based. Particulars: HEK-293T. The essentials: as §1

Experiment [8] has the same target. The experiment can be described thus: Inhibition of N-terminal FLAG-tagged human full-length WDR5 expressed in HEK293T cells harboring human C-terminal HA-tagged c-MYC assessed as reduction in MYC recruitment ZFPM1 binding site at 20 uM incubated for 10 hrs by chromatin immunoprecipitation analysis. The class given is cell-based. Particulars: HEK-293T. The essentials:
as §1

Experiment [9] shares this target. The experiment in a line: Inhibition of N-terminal FLAG-tagged human full-length WDR5 expressed in HEK293T cells harboring human C-terminal HA-tagged c-MYC assessed as reduction in MYC recruitment RNPS1 binding site at 20 uM incubated for 10 hrs by chromatin immunoprecipitation analysis. It counts as cell-based. To be noted: HEK-293T. The essentials: as §1
Experiment [10] has the same target. The experiment in a line: Inhibition of N-terminal FLAG-tagged human full-length WDR5 expressed in HEK293T cells harboring human C-terminal HA-tagged c-MYC assessed as reduction in MYC recruitment RPS14 binding site at 20 uM incubated for 10 hrs by chromatin immunoprecipitation analysis. It counts as cell-based. To be noted: HEK-293T. The essentials:
as §1

Activity calls are given as the source filed them. No cut-off for these calls is given here.

Take `O=S(=O)(Nc1cn(CC2CC2)cn1)c1cc(Br)cc(Cl)c1O`: the Kd in [1] worked out at 2.1 µM.

`O=S(=O)(Nc1cn(C2CCNC2)cn1)c1cc(Br)cc(Cl)c1O` (configuration not stated): the Kd in [1] turned out to be 11 µM.

With `O=S(=O)(Nc1cn(CC2CCCO2)cn1)c1cc(Br)cc(Cl)c1O` (configuration not stated), in experiment [1], the Kd came to 8 µM.

On to `O=S(=O)(Nc1cn(C2CCCC2)cn1)c1cc(Br)cc(Cl)c1O`, for which the Kd in experiment [1] was 0.4 µM. In addition, the inhibition entry in experiment [2] and in experiment [3] was “Active” each time.

For `O=S(=O)(Nc1cn(C(C2CC2)C2CC2)cn1)c1cc(Br)cc(Cl)c1O`, in [1], the Kd came to 1.2 µM.

`CCOC(=O)c1nc(NS(=O)(=O)c2cc(Br)cc(Cl)c2O)cn1C1CCCC1`: the inhibition result in experiment [4], in experiment [2] and in experiment [3] was “Active” throughout.

As to `O=S(=O)(Nc1cnn(C2CCCC2)c1)c1cc(Br)cc(Cl)c1O`, the inhibition entry in experiment [4] and in experiment [2] was “Active” each time. In experiment [3], the inhibition entry was “inactive”.

On to `O=S(=O)(Nc1nc2ccccc2s1)c1cc(Br)cc(Cl)c1O`, for which the Kd in experiment [1] stood at 32 µM.

Regarding `CS(=O)(=O)c1nc(NS(=O)(=O)c2cc(Br)cc(Cl)c2O)cn1C1CCCC1`, the inhibition result in experiment [5] and in [8] was “inactive” each time. In addition, the inhibition result in experiment [6], in [7], in experiment [4], in [9], in experiment [2] and in experiment [10] was “Active” each time. The inhibition result in experiment [3] is “Active”.

For `O=C(c1nc(NS(=O)(=O)c2cc(Br)cc(Cl)c2O)cn1C1CCCC1)N1CCC(C2CCCN2)CC1` (configuration not stated), the Kd in experiment [1] came out at 5 µM.

As to `CNC(=O)c1nc(NS(=O)(=O)c2cc(Br)cc(Cl)c2O)cn1C1CCCC1`, the inhibition result in [4], in experiment [2] and in experiment [3] was “Active” throughout.

For orientation: Kd means a measure of binding affinity in units of concentration.
